# Screening data deposited in PubChem by several laboratories.
# Rows were chosen to be rich in hits. Some 2.2% of all compounds tested hit in one or more screens of this group.
# FLuc inhib CS = counter-screen for luciferase assay inhibitors: firefly luciferase inhibition | P08659 | ATPLite firefly luciferase biochemical luminescence, 10 min | inhibition, % at 10 µM | actives 1.5% (n = 200,000) | AID 1006;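 active = inhibition above about 50% when tested at 10 µM, limit read from the data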
# Target sequence (P08659 whole entry, looked up): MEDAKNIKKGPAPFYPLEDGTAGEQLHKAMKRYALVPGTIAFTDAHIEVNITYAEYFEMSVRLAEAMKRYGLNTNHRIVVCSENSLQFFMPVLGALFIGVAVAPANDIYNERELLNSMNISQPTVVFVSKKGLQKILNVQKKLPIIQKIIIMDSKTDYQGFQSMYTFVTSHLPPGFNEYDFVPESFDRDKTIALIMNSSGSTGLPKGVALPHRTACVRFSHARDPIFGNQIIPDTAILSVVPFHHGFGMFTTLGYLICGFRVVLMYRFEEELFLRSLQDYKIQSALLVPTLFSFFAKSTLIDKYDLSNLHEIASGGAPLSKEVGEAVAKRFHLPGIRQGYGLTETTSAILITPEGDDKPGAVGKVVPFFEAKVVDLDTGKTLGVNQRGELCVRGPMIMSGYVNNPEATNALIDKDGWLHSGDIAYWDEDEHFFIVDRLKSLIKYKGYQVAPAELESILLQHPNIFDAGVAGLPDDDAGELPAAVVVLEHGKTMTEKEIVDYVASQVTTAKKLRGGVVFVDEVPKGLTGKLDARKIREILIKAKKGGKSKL
# C8 TRAIL sens = sensitizes caspase-8 expressing cells to TRAIL | NB7+C8 cells + TRAIL, ATPlite viability luminescence | inhibition (viability loss, TRAIL sensitization), % at 10 µM | actives 1% (n = 360,000) | AID 624354;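 active = compounds causing at least 50% loss of cell viability in the single-dose screen, relative to plate controls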
# PPC-1+TRAIL kill = kills PPC-1 cancer cells in the presence of TRAIL | actives 0.41% (n = 220,000) | cell killing (% activity), % at 4 µM or 5 µM | AID 1443 | PPC-1 cells + TRAIL, ATPLite viability luminescence;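 active = cell killing above 50% in the first pass at 4 µM, then a duplicate retest at 5 µM averaging 50% or more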;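 note: plate controls were cells with TRAIL plus DMSO for no effect and medium-only wells lacking cells for full effect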
# FLuc act counter = affects firefly luciferase, flagging false hits in luciferase stimulation screens; P08659; ATPlite luciferase biochemical, luminescence, 10 min; 0 = ATP-free wells, 1 = DMSO control; activation factor at 10 µM; 200,000 tested, under 10 active;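 active = luciferase activation factor, scaled between plate controls, of at least 2 with compound at 10 µM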
#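 assay system = Luciferase/luciferin detection reagent, cell-free biochemical luciferase assay | also added = ATP substrate | times = 10 min post-reagent at room temperature | measured by = luminescence from luciferase reaction | measure = luciferase activation, seen as luminescence increase over controls | benchmarks = low control with PBS replacing ATP, high control enzyme plus ATP without compound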
# HSP90 inh = HSP90 refolding inhibition in rabbit reticulocyte lysate; luciferase refolding luminescence, 3 h; inhibition, % at 5.6 µM; actives 0.91% (n = 290,000); AID 1789;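 active = inhibition above the screen-wide mean plus 3 SD, computed separately per campaign, cut at about 16% in these data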;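 note: 0% = DMSO wells and 100% = 60 µM geldanamycin wells; inhibitors lower the luminescence because luciferase stays unfolded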
# STAT3 blocker = inhibitors of IL-6 induced STAT3 signaling; AID 862; U3A cells, IL-6 STAT3-luciferase reporter, luminescence; host cell line lacks STAT1; inhibition, % at 5.5 µM; actives 0.89% (n = 190,000);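 active = inhibition above the mean inhibition across all screened compounds plus 3 SD, cut at about 44% in these data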;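 note: 0% = DMSO only wells and 100% = 100 µM nifuroxazide control wells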
# Numbers without * were called inactive; · = not tested or not shown.
SMILES,FLuc inhib CS,C8 TRAIL sens,PPC-1+TRAIL kill,FLuc act counter,HSP90 inh,STAT3 blocker
CCCn1c(C)cc(C(=O)COC(=O)c2ccc[nH]c2=O)c1C,65.3*,54.2*,14.6,0.3,1.7,41.4
CC(=O)Nc1ccc(C(=O)Nc2ccc3c(c2)OCO3)cc1,-2.1,-0.4,10.8,1,-4.0,5.4
COc1ccc([N+](=O)[O-])cc1NC(=O)C(C)OC(=O)CC1CCCC1 (configuration not stated),·,8.5,·,·,·,·
COc1ccc(CCN2C(=S)N(C)C(=O)C2CC(=O)Nc2ccc(F)cc2)cc1 (configuration not stated),·,-25.6,7.4,·,-1.6,·
Cc1ccc(/C=N/NC(=O)c2ccco2)cc1,·,44.3,19.1,·,3.2,·
COc1ccc(-c2[nH]nc3c2C(c2ccsc2)C(C#N)=C(N)O3)cc1 (configuration not stated),-3.7,-22.4,19.3,1,5.6,-10.0
N#Cc1c(NC(=O)c2cc(C3CC3)on2)sc2c1CCC2,-4.5,17.4,20.0,1,·,·
O=c1c2ccccc2cnn1CCOc1ccccc1,82.9*,37.9,43.0,0.2,68.3*,89.9*
Cc1ccccc1NC(=O)Cc1nc(COC(=O)c2ccc(S(C)(=O)=O)c([N+](=O)[O-])c2)cs1,·,54.4*,·,·,·,·
O=c1c2ccccc2nnn1Cc1ccccc1Cl,1.5,5.8,4.7,1,8.0,10.0
Clc1ncnc2c1oc1ccccc12,-5.3,64.6*,11.3,1.1,-2.0,-39.4
Cc1nc(Nc2nc3ccccc3o2)nc(C)c1C,51.3*,26.0,20.2,0.5,6.7,41.4
Cc1ccc(C2=Nc3ccccc3N=C(C(Cl)Cl)C2)cc1,24.2,54.2*,·,0.8,14.7,21.4
CN=c1sc2c(n1C)C(=O)c1ccccc1C2=O,·,75.8*,·,·,·,·
Cc1c(NC(=O)CC2NC(=O)NC2=O)c(=O)n(-c2ccccc2)n1C (configuration not stated),-3.3,·,14.1,1,4.2,11.7
Nc1ccccc1C(=O)NN=Cc1cccc([N+](=O)[O-])c1,·,58.5*,·,·,·,·
CCOC(=O)/C(C#N)=C/c1cc(C)n(-c2ccc(Br)cc2)c1C,-8.2,·,13.6,1.1,-3.4,-0.6
C=C1C(=O)c2sccc2C(c2ccc(OC)c(OC)c2)C1COC(C)=O (configuration not stated),·,92.7*,·,·,·,·
c1ccc(CN2CCC(Nc3ncnc4sccc34)CC2)cc1,-7.3,10.2,7.5,1.1,-2.1,41.3
O=C(NNC(=O)c1cc(OCC(F)(F)F)ccc1OCC(F)(F)F)c1cccc(C(F)(F)F)c1,-6.4,52.3*,-13.5,1.1,-0.7,-1.5
Cc1nonc1C(=O)N/N=C/c1ccc(O)cc1O,6.5,56.3*,·,0.9,-0.1,16.6
CNc1ccccc(-c2ccc3cc4c(cc3n2)OCO4)c1=O,53.3*,16.0,-0.9,0.5,3.7,6.9
COc1ccc(-n2[nH]c(C)cc2=O)cc1,-2.8,-33.4,13.8,1,16.7*,-2.3
Cc1cc(C(=O)COC(=O)c2ccccc2O)c(C)n1CC1CCCO1 (configuration not stated),·,87.0*,·,·,·,·
Cc1cc(C)cc(NC(=O)c2ccc(CN3CCc4ccccc4C3)cc2)c1,·,0.2,·,·,1.1,·
SMILES,FLuc inhib CS,C8 TRAIL sens,PPC-1+TRAIL kill,FLuc act counter,HSP90 inh,STAT3 blocker
CCCn1nc(C(=O)Nc2cccc(S(=O)(=O)N3CCOCC3)c2)c2ccccc2c1=O,·,21.4,·,·,·,·
Cc1[nH]c(=O)[nH]c(=O)c1NC(=O)c1ccccc1[N+](=O)[O-],·,-12.8,·,·,·,·
COc1cccc(/C=N/NC(=O)c2cccc3ccccc23)c1OC,·,5.1,·,·,·,·
O=C1C(c2ccncc2)=C(O)c2ccccc21,83.1*,53.9*,24.6,0.2,16.4*,27.3
Cc1ccc(C(=O)Nc2ccc3c(c2)nc(CCNC(=O)c2ccco2)n3C)cc1,·,9.6,·,·,-0.9,·
COc1cc(NC(=O)Cn2ncc(Cl)c(Cl)c2=O)c(C)cc1[N+](=O)[O-],-5.1,93.5*,19.2,1.1,1.2,29.5
CCOC(=O)C1CCN(C(=S)Nc2ccc(CC)cc2)CC1,12.0,-8.0,14.1,0.9,-9.3,-4.2
O=C(C1=C[C@H](C2CC2)C[C@H](OCCCCO)O1)N1CCN(Cc2ccc3c(c2)OCO3)CC1,-2.4,-4.4,-2.9,1,16.8*,·
CC(=O)Nc1ccc2c(c1)ncn2-c1ccc(C)cc1,53.0*,5.0,14.6,0.5,6.3,5.2
C[C@H](CO)N1C[C@H](C)[C@@H](CN(C)C(=O)Nc2ccc(C(F)(F)F)cc2)Oc2c(NC(=O)Cc3ccccc3)cccc2C1=O,·,5.7,·,·,·,·
CCN(CC)C(=O)COc1ccc(/C(C)=N/NC(=O)c2ccccc2Br)cc1,0.8,2.2,8.8,1,-1.9,-3.0
CN=c1scc(-c2ccco2)n1/N=C/c1ccc(O)c(O)c1,87.7*,38.4,28.7,0.1,16.5*,1.0
Cn1c(SCC(=O)N2CC(=O)Nc3ccccc32)nnc1C(F)(F)F,·,-8.5,·,·,·,·
CCOC(=O)N1CCC(N2Cc3cccc(C(=O)Nc4ccccc4OC)c3C2=O)CC1,·,6.9,·,·,1.2,·
C/C(=N/Nc1ccc(C(=O)O)cc1)c1ccc2c(c1)Nc1ccccc1S2,·,-15.5,·,·,·,·
Cc1noc(-c2ccc(Cl)cc2)c1C(=O)O/N=C(\N)c1ccc(C(C)(C)C)cc1,·,94.4*,10.3,·,-5.3,·
O=C(/C=C/c1ccc([N+](=O)[O-])cc1)Nc1cccnc1,65.0*,31.6,29.4,0.3,2.5,20.5
CCc1ccccc1N(CC(=O)N1CCCCCC1)S(C)(=O)=O,·,3.2,·,·,-0.8,·
O=C(N/N=C\c1ccccn1)c1ccccc1O,69.0*,17.8,15.7,0.3,6.1,20.8
O=C(COc1ccccc1Cl)Nc1ccc(N2CCCC2)cc1,·,-0.2,·,·,5.6,·
Cc1ccc(C(C)NC(=S)NC2CCCCC2)c(C)c1 (configuration not stated),·,1.7,·,·,-1.7,·
Clc1cccc(Cl)c1/C=C/c1nc2ccccc2[nH]1,82.1*,67.8*,47.4,0.2,2.6,-22.9
C/C(=N\NC(=O)c1ccc(O)cc1)c1cccc(NC(=O)c2ccccc2C)c1,·,62.6*,·,·,-0.6,·
Cc1ccc(NC(=O)CCn2c(=O)c3cccn3c3ccccc32)cc1C,·,-13.1,·,·,3.2,·
CCC1SC(=NC(=O)c2ccc(Cl)c(Cl)c2)NC1=O (configuration not stated),59.0*,24.1,20.7,0.4,6.6,13.5
